The source made the active and inactive calls. The rule behind the calls is not given here.

A short description of this assay: Antioxidant activity assessed as ABTS radical scavenging activity after 15 mins by TEAC assay. The class given is functional. A digest of the protocol: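 ABTS (7 mM in water) oxidized with potassium persulfate (2.45 mM final), kept dark at room temperature 16 h, diluted with water to A734 0.700 ± 0.003. Sample added to diluted ABTS•+ (0–20 µM final); A734 decrease read after 15 min. Triplicate, with solvent blanks. Percent inhibition plotted against concentration alongside Trolox standard; TEAC = Trolox concentration matching antioxidant potential of 1 mM sample.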
In the case of `COCc1c(O)c(C)c2c3c1O[C@@H]1O[C@H](CO)[C@@H](O)[C@H](O)[C@H]1O[C@@H]3C[C@@H](c1ccc(OC)cc1)O2`, the Activity came out at 1.03 mM.

In the case of `COc1ccc([C@@H]2C[C@H]3O[C@H]4[C@H](Oc5c(C)c(O[C@@H]6O[C@H](CO)[C@@H](O)[C@H](O)[C@H]6O)c(C)c(c53)O2)O[C@H](CO)[C@@H](O)[C@@H]4O)cc1`, the outcome was inactive.

For `COc1ccc([C@@H]2C[C@@H](O)c3c(c(C)c(O[C@@H]4O[C@H](CO)[C@@H](O)[C@H](O)[C@H]4O)c(CO)c3O[C@@H]3O[C@H](CO)[C@@H](O)[C@H](O)[C@H]3O)O2)cc1`, the outcome was inactive.

Consider `COCc1c(O)c(C)c2c3c1O[C@@H]1O[C@H](CO)[C@@H](O)[C@H](O)[C@H]1O[C@@H]3C[C@@H](c1ccc(O)cc1)O2`, for which the Activity worked out at 1.51 mM.

`Cc1c(O[C@@H]2O[C@H](CO)[C@@H](O)[C@H](O)[C@H]2O)c(CO)c(O[C@@H]2O[C@H](CO)[C@@H](O)[C@H](O)[C@H]2O)c2c1O[C@H](c1ccc(O)cc1)C[C@H]2O`: the Activity was 1.17 mM.

Regarding `COc1ccc([C@@H]2C[C@@H]3O[C@H]4[C@H](Oc5c(C)c(O)c(C)c(c53)O2)O[C@H](CO)[C@@H](O)[C@@H]4O)cc1`, the Activity was 1.1 mM.

Consider `Cc1c(O)c(C)c2c3c1O[C@@H]1O[C@H](CO)[C@@H](O)[C@H](O)[C@H]1O[C@@H]3C[C@@H](c1ccc(O)cc1)O2`, for which the Activity worked out at 1.32 mM.

Regarding `COc1ccc([C@@H]2C[C@H]3O[C@H]4[C@H](Oc5c(C)c(O)c(C)c(c53)O2)O[C@H](CO)[C@@H](O)[C@@H]4O)cc1`, the Activity was found to be 1.36 mM.

Regarding `COc1ccc([C@@H]2C[C@@H](O)c3c(O[C@@H]4O[C@H](CO)[C@@H](O)[C@H](O)[C@H]4O)c(C)c(O[C@@H]4O[C@H](CO)[C@@H](O)[C@H](O)[C@H]4O)c(C)c3O2)cc1`, the outcome was inactive.

`Cc1c(O)c(C)c2c3c1O[C@@H]1O[C@H](CO)[C@@H](O)[C@H](O)[C@H]1O[C@H]3C[C@@H](c1ccc(O)cc1)O2`: the Activity is 1.44 mM.

With `O=c1c(O)c(-c2ccc(O)c(O)c2)oc2cc(O)cc(O)c12`, the Activity turned out to be 3.74 mM.

With `O=c1c(O[C@@H]2O[C@H](CO)[C@@H](O)[C@H](O)[C@H]2O)c(-c2ccc(O)c(O)c2)oc2cc(O)cc(O)c12`, the Activity was 1.91 mM.

As to `O=c1c(O[C@@H]2O[C@H](CO)[C@@H](O)[C@H](O)[C@H]2O)c(-c2ccc(O)cc2)oc2cc(O)cc(O)c12`, the Activity was 1.46 mM.

For the origin of these results see ChEMBL document CHEMBL1141320, “Antioxidant flavonoid glycosides from aerial parts of the fern Abacopteris penangiana” (J Nat Prod, 2007).
